Test results published in ChEMBL document CHEMBL1134337, “Behavioral approach to nondyskinetic dopamine antagonists: identification of seroquel” (J Med Chem, 2001).

Assays:
[1] = Number of animals showing dyskinesias was determined in haloperidol sensitized 3 cebus monkeys after (po) administration of 10 mg/kg; assay type: functional
In short: (§1)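 Adult female and male Cebus monkeys sensitized with oral haloperidol 1 mg/kg once per week until dyskinetic reactions occurred. Test drug given orally (2 mL/kg) in 0.5% w/w hydroxypropylmethylcellulose with 0.1% w/w Tween 80 in distilled water, at least 2 weeks between treatments. Two observers watched continuously for 6-7 h, recording reaction type and severity every 30 min. Score is monkeys with dyskinesias/monkeys tested.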

[2] = test system: Mus musculus; assay: Antagonism of apomorphine induced climbing was determined in female swiss -Webster mice after (ip) administration of 10 mg/kg; assay type: functional
In short: (§2)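 Female Swiss-Webster mice (about 20 g) were fasted about 24 h, then given test compound or vehicle ip or po (N = 20 per group). Vehicle was 0.5% w/w hydroxypropylmethylcellulose with 0.1% w/w Tween 80 in water. After 30 min, mice received apomorphine HCl 1.25 mg/kg sc. At 13 min, each mouse was watched for 1 min; score was mean of highest and lowest rung of 27. Groups were compared with vehicle by Student's t-test.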

[3] = test system: Mus musculus; assay: Antagonism of apomorphine induced climbing was determined in female swiss -Webster mice after (ip) administration of 20 mg/kg; assay type: functional; in short: as §2
[4] = test system: Mus musculus; assay: Antagonism of apomorphine induced climbing was determined in female swiss -Webster mice after (ip) administration of 40 mg/kg; assay type: functional; in short: as §2
[5] = test system: Mus musculus; assay: Antagonism of apomorphine induced swimming was determined in female swiss -Wbster mice after (ip) administration of 10 mg/kg; assay type: functional
[6] = test system: Mus musculus; assay: Antagonism of apomorphine induced swimming was determined in female swiss -Wbster mice after (po) administration of 20 mg/kg; assay type: functional
[7] = test system: Mus musculus; assay: Antagonism of apomorphine induced swimming was determined in female swiss -Wbster mice after (po) administration of 40 mg/kg; assay type: functional
[8] = Number of animals showing dyskinesias was determined in haloperidol sensitized 2 cebus monkeys after (po) administration of 10 mg/kg; assay type: functional; in short: as §1
[9] = Number of animals showing dyskinesias was determined in haloperidol sensitized 2 cebus monkeys after (po) administration of 20 mg/kg; assay type: functional; in short: as §1
[10] = molecular target: D(2) dopamine receptor (Rattus norvegicus, UniProt P61169); assay: Inhibition of spiropiperidone binding at dopamine receptor D2 of rat.
[11] = test system: Mus musculus; assay: Antagonism of apomorphine induced climbing was determined in female swiss -Webster mice after (ip) administration of 2.5 mg/kg; assay type: functional; in short: as §2
[12] = test system: Mus musculus; assay: Antagonism of apomorphine induced climbing was determined in female swiss -Webster mice after (ip) administration of 5 mg/kg; assay type: functional; in short: as §2
[13] = test system: Mus musculus; assay: Antagonism of apomorphine induced swimming was determined in female swiss -Webster mice after (ip) administration of 10 mg/kg; assay type: functional
[14] = test system: Mus musculus; assay: Antagonism of apomorphine induced swimming was determined in female swiss -Webster mice after (ip) administration of 2.5 mg/kg; assay type: functional
[15] = test system: Mus musculus; assay: Antagonism of apomorphine induced swimming was determined in female swiss -Webster mice after (ip) administration of 20 mg/kg; assay type: functional
[16] = test system: Mus musculus; assay: Antagonism of apomorphine induced swimming was determined in female swiss -Webster mice after (ip) administration of 40 mg/kg; assay type: functional
[17] = test system: Mus musculus; assay: Antagonism of apomorphine induced swimming was determined in female swiss -Webster mice after (ip) administration of 5 mg/kg; assay type: functional
[18] = molecular target: D(2) dopamine receptor (Rattus norvegicus) (UniProt P61169); assay: Binding affinity at dopamine receptor D2 from rat by spiropiperidone displacement.
In short: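 D2 receptor binding was read as % displacement of spiropiperidone, with test compound at 1000 nM unless stated otherwise. IC50 values used at least five concentrations per compound in triplicate. Each value is the mean of two replicate experiments differing by 5% or less.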

[19] = test system: Mus musculus; assay: Antagonism of apomorphine induced climbing was determined in female swiss -Webster mice after (po) administration of 20 mg/kg; assay type: functional; in short: as §2
[20] = test system: Mus musculus; assay: Antagonism of apomorphine induced climbing was determined in female swiss -Webster mice after (po) administration of 40 mg/kg; assay type: functional; in short: as §2
[21] = test system: Mus musculus; assay: Antagonism of apomorphine induced climbing was determined in female swiss -Webster mice after (po) administration of 5 mg/kg; assay type: functional; in short: as §2
[22] = test system: Mus musculus; assay: Antagonism of apomorphine induced climbing was determined in female swiss -Webster mice after (p.o.) +SKF525A administration of 10 mg/kg; assay type: functional; conditions: route oral; in short: as §2
[23] = test system: Mus musculus; assay: Antagonism of apomorphine induced climbing was determined in female swiss -Webster mice after (p.o.) +SKF525A administration of 2.5 mg/kg; assay type: functional; conditions: route oral; in short: as §2
[24] = test system: Mus musculus; assay: Antagonism of apomorphine induced climbing was determined in female swiss -Webster mice after (p.o.) +SKF525A administration of 20 mg/kg; assay type: functional; conditions: route oral; in short: as §2
[25] = test system: Mus musculus; assay: Antagonism of apomorphine induced climbing was determined in female swiss -Webster mice after (po) administration of 2.5 mg/kg; assay type: functional; in short: as §2
[26] = test system: Mus musculus; assay: Antagonism of apomorphine induced climbing was determined in female swiss -Webster mice after (p.o.) +SKF525A administration of 40 mg/kg; assay type: functional; conditions: route oral; in short: as §2
[27] = test system: Mus musculus; assay: Antagonism of apomorphine induced climbing was determined in female swiss -Webster mice after (p.o.) +SKF525A administration of 5 mg/kg; assay type: functional; conditions: route oral; in short: as §2
[28] = test system: Mus musculus; assay: Antagonism of apomorphine induced climbing was determined in female swiss -Webster mice after (po) administration of 10 mg/kg; assay type: functional; in short: as §2
[29] = Number of animals showing dyskinesias was determined in haloperidol sensitized 5 cebus monkeys after (po) administration of 20 mg/kg; 5/5; assay type: functional; in short: as §1
[30] = Number of animals showing dyskinesias was determined in haloperidol sensitized 5 cebus monkeys after (po) administration of 5 mg/kg; assay type: functional; in short: as §1
[31] = Number of animals showing dyskinesias was determined in haloperidol sensitized 12 cebus monkeys after (po) administration of 20 mg/kg; assay type: functional
In short: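 Adult male and female Cebus monkeys were sensitized with haloperidol 1 mg/kg po weekly until dyskinesias appeared. Test drug was given po (2 mL/kg) in HPMC/Tween 80 vehicle, with at least 2 weeks between treatments. Two observers watched continuously for 6-7 h, recording reaction type and severity every 30 min. Result is number of monkeys showing dyskinesias over number tested.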

[32] = Number of animals showing dyskinesias was determined in haloperidol sensitized 2 cebus monkeys after (po) administration of 40 mg/kg; assay type: functional; in short: as §1
[33] = Number of animals showing dyskinesias was determined in haloperidol sensitized 5 cebus monkeys after (po) administration of 10 mg/kg; assay type: functional; in short: as §1
[34] = test system: Mus musculus; assay: Antagonism of apomorphine induced climbing was determined in female swiss -Wbster mice after (ip) administration of 10 mg/kg; assay type: functional; in short: as §2
[35] = test system: Mus musculus; assay: Antagonism of apomorphine induced climbing was determined in female swiss -Wbster mice after (ip) administration of 20 mg/kg; assay type: functional; in short: as §2
[36] = test system: Mus musculus; assay: Antagonism of apomorphine induced climbing was determined in female swiss -Wbster mice after (ip) administration of 40 mg/kg; assay type: functional; in short: as §2
[37] = test system: Mus musculus; assay: Antagonism of apomorphine induced climbing was determined in female swiss -Wbster mice after (ip) administration of 80 mg/kg; assay type: functional; in short: as §2
[38] = test system: Mus musculus; assay: Antagonism of apomorphine induced climbing was determined in female swiss -Wbster mice after (po) administration of 80 mg/kg; assay type: functional; in short: as §2
[39] = test system: Mus musculus; assay: Antagonism of apomorphine induced swimming was determined in female swiss -Wbster mice after (ip) administration of 20 mg/kg; assay type: functional
[40] = test system: Mus musculus; assay: Antagonism of apomorphine induced swimming was determined in female swiss -Wbster mice after (ip) administration of 40 mg/kg; assay type: functional
[41] = test system: Mus musculus; assay: Antagonism of apomorphine induced swimming was determined in female swiss -Wbster mice after (ip) administration of 80 mg/kg; assay type: functional
[42] = test system: Mus musculus; assay: Antagonism of apomorphine induced swimming was determined in female swiss -Wbster mice after (po) administration of 80 mg/kg; assay type: functional
[43] = Number of animals showing dyskinesias was determined in haloperidol sensitized cebus monkey after (po) administration of 10 mg/kg; assay type: functional; in short: as §1

D(2) dopamine receptor, sequence (P61169 whole entry): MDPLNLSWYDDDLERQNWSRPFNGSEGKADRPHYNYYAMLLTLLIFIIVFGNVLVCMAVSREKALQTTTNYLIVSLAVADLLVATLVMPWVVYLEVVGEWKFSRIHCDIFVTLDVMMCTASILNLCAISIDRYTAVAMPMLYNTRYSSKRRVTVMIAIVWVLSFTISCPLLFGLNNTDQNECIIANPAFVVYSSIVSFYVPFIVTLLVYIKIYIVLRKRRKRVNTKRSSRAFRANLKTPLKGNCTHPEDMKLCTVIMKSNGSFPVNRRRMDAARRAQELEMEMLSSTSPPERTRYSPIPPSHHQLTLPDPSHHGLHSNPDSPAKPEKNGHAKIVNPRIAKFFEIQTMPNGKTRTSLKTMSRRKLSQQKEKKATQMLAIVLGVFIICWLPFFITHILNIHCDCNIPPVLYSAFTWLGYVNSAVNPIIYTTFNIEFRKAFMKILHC
D(2) dopamine receptor (Rattus norvegicus), sequence (P61169 whole entry): as above

Row | Compound | IC50 [10] [nM] | Activity [2] | Activity [3] | Activity [4] | Activity [5] | Activity [11] | Activity [12] | Activity [13] | Activity [14] | Activity [15] | Activity [16] | Activity [17] | other results
1 | OCCN1CCN(C2=Nc3ccccc3Sc3ccccc32)CC1 | – | 24 | 6 | 1 | 3 | – | – | – | – | – | – | – | No of monkeys [1]: 2; Activity [6]: 18; Activity [7]: 28
2 | COCC(CN1CCN(C2=Nc3ccccc3Sc3ccccc32)CC1)OC (stereo not drawn) | 795 | 1 | 2 | 0 | – | 18 | 5 | 17 | 5 | 28 | 33 | 9 | No of monkeys [8]: 1; No of monkeys [9]: 1
3 | CN1CCN(C2=Nc3ccccc3Oc3ccccc32)CC1 | – | 2 | 0 | 3 | – | 19 | 13 | – | – | – | – | – | % displacement of spiropiperidone [18]: 27%; Activity [19]: 3; Activity [20]: 3; Activity [21]: 13; Activity [22]: 24; Activity [23]: 25; Activity [24]: 18; Activity [25]: 19; Activity [26]: 19; Activity [27]: 19; Activity [28]: 10
4 | OCCOCCN1CCN(C2=Nc3ccc(F)cc3Sc3ccccc32)CC1 | 560 | – | – | – | 1 | – | – | – | – | – | – | – | No of monkeys [31]: 3; No of monkeys [32]: 0; No of monkeys [33]: 1; Activity [34]: 14; Activity [35]: 9; Activity [36]: 8; Activity [37]: 2; Activity [38]: 23; Activity [39]: 1; Activity [40]: 8; Activity [41]: 18; Activity [42]: 2

Second part, led by results:

Row | IC50 [10] [nM] | Compound | Activity [2] | Activity [3] | Activity [4] | Activity [5] | Activity [11] | Activity [12] | Activity [13] | Activity [14] | Activity [15] | Activity [16] | Activity [17] | other results
5 | 293 | COCC(CCN1CCN(C2=Nc3ccccc3Sc3ccccc32)CC1)OC (stereo not drawn) | 5 | 0 | 0 | – | – | 21 | 8 | – | 20 | 32 | 2 | No of monkeys [29]: 5; No of monkeys [30]: 0
6 | 755 | COC(CO)CN1CCN(C2=Nc3ccccc3Sc3ccccc32)CC1 (stereo not drawn) | 8 | 2 | 1 | – | 21 | 19 | 6 | 0 | 22 | 32 | 2 | No of monkeys [43]: 2
